Measured values: PMC4332869 (Cancer chemotherapy and pharmacology, 2010)
Where two headings read alike, the source gives them in different places. Each block holds one molecule with its values, some of them ahead of it.

Tests used:
[1] = Plasma pharmacokinetics in A375 tumor-bearing nude mice; format: in vivo, mouse; details: for AUC: AUC0–24 h
Outline: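 Tumor-bearing nude mice got oral 5 or 10 mg/kg once, or 10 mg/kg daily for 7 days (tumors ≥600 mm3), as suspension in 1% Tween 80/PBS. Plasma came by cardiac exsanguination under isoflurane at 0.5–24 h (single) or 1–24 h after the last dose, n = 4. Acetonitrile/methanol extraction with analog internal standard. LC/MS/MS MRM, N-desmethyl m/z 445→287. Noncompartmental analysis; AUC by trapezoidal rule.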

A375 cell line = assay: Anti-proliferative response in cells grown in culture; format: cell-based, human; details: data not shown
[2] = Tissue and tumor distribution in A375 tumor-bearing nude mice; format: in vivo, mouse; details: for P:TAUC: plasma to tissue AUC ratio
[3] = cited from earlier work; for AUC: AUC0–12 h
[4] = tested on: tumor ERK phosphorylation (MEK1/2 inhibition); assay: Inhibition of tumor ERK phosphorylation by western blot; format: in vivo, mouse; details: A375 tumor
Outline: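 Male athymic BALB/c nude mice carrying s.c. rear-flank A375 xenografts (5 million cells in 4:1 serum-free RPMI:Matrigel), tumors ≥400 mm3, got one oral gavage of 5 or 10 mg/kg in 1% Tween 80/PBS. Four mice were killed per time point (0.5–24 h). Frozen tumor was sonicated in Triton/Tris pH 7.5 lysis buffer, then SDS-PAGE with pERK/ERK immunoblot. % inhibition = 100×(1 − treated pERK/ERK ÷ vehicle pERK/ERK).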

patients = details: ref [1], cited from earlier work
[5] = tested on: A375 human melanoma xenograft tumors; assay: Tumor apoptosis; format: in vivo, mouse; details: A375 xenograft tumor sections, versus vehicle
Outline: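 A375 xenograft tumors from oral-dosed and vehicle nude mice were formalin-fixed and paraffin-embedded, then cut into 5 μm sections. Sections were stained by TUNEL (TMR red in situ cell death kit) for apoptosis and by H&E for necrotic area, then imaged by fluorescence microscopy.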

[6] = metabolite in mouse plasma, AZD6244 5 mg/kg single oral dose
[7] = metabolite in mouse plasma, AZD6244 10 mg/kg once daily 7 days, steady state
[8] = metabolite in mouse plasma, AZD6244 10 mg/kg single oral dose
[9] = mouse plasma, 5 mg/kg single oral dose
[10] = mouse plasma, 10 mg/kg oral once daily 7 days, steady state
[11] = mouse plasma, 10 mg/kg single oral dose
[12] = nude, mouse, plasma, po, 5 mg/kg
[13] = nude, mouse, plasma, po, 10 mg/kg
[14] = human plasma, 100 mg single dose, ref Adjei et al. [1]

- AUC0–24 h [1, 6]: 3,597 ng/(mL h)
- Cmax [1, 6]: 505 ng/mL
- T1/2γ [1, 6]: 3.68 h
- Tmax [1, 6]: 1.0 h
- AUC0–24 h [1, 7]: 3,709 ng/(mL h)
- Cmax [1, 7]: 554 ng/mL
- T1/2γ [1, 7]: 2.37 h
- Tmax [1, 7]: 1.0 h
- AUC0–24 h [1, 8]: 4,993 ng/(mL h)
- Cmax [1, 8]: 865 ng/mL
- T1/2γ [1, 8]: 2.79 h
- Tmax [1, 8]: 2.0 h
SMILES: O=C(NOCCO)c1cc2[nH]cnc2c(F)c1Nc1ccc(Br)cc1Cl [AZD6244-N-desmethyl]
- potency of cellular growth inhibition in vitro relative to parent (A375 cell line): approximately twice the potency of the parent

- AUC0–12 h ([2]; gut, 5 mg/kg, single dose): 5,008 ng/(g h)
- AUC0–12 h ([2]; gut, 10 mg/kg, single dose): 6,845 ng/(g h)
- AUC0–12 h ([2]; gut, 10 mg/kg, steady state): 2,278 ng/(g h)
- AUC0–12 h ([2]; liver, 5 mg/kg, single dose): 4,356 ng/(g h)
- Cmin ([2]; liver, 5 mg/kg, single dose): 299 ng/g
- AUC0–12 h ([2]; liver, 10 mg/kg, single dose): 8,028 ng/(g h)
- Cmin ([2]; liver, 10 mg/kg, single dose): 110 ng/g
- AUC0–12 h ([2]; liver, 10 mg/kg, steady state): 6,781 ng/(g h)
- Cmin ([2]; liver, 10 mg/kg, steady state): 100 ng/g
- ratio of free drug in plasma to free drug in tissue (fB/fT) ([2]; mouse, single oral dose): 1.8
- AUC0–12 h ([2]; muscle, 10 mg/kg, single dose): 667 ng·h/g
- Cmin ([2]; muscle, 10 mg/kg, single dose): 896 ng/g
- Cmin ([2]; muscle, 10 mg/kg, steady state): 1,649 ng/g
- Cmax ([2]; nude, mouse, gut, po, 5 mg/kg, single dose): 1220 ng/g
- Cmax ([2]; nude, mouse, gut, po, 10 mg/kg, single dose): 1930 ng/g
- Cmax at 1 week ([2]; nude, mouse, gut, po, 10 mg/kg, steady state): 6780 ng/g
- half-life ([2]; nude, mouse, gut, po, 10 mg/kg, t1/2, gut, single dose): 1 h
- Tmax ([2]; nude, mouse, liver, lung, kidney, gut, muscle, skin, tumor, po, 10 mg/kg): 0.5 to 2 h
- Cmax ([2]; nude, mouse, lung, po, 5 mg/kg, single dose): 206 ng/g
- Cmax ([2]; nude, mouse, lung, po, 10 mg/kg, single dose): 327 ng/g
- half-life ([2]; nude, mouse, lung, po, 10 mg/kg, t1/2, lung, single dose): 1 h
- Cmax at 1 week ([2]; nude, mouse, muscle, po, 10 mg/kg, steady state): 2040 ng/g
- Cmax ([2]; nude, mouse, skin, po, 5 mg/kg, single dose): 136 ng/g
- Cmax ([2]; nude, mouse, skin, po, 10 mg/kg, single dose): 169 ng/g
- Cmax ([2]; nude, mouse, tumor, po, 5 mg/kg, single dose): 501 ng/g
- Cmax ([2]; nude, mouse, tumor, po, 10 mg/kg, single dose): 861 ng/g
- Cmax ([2]; nude, mouse, tumor, po, 10 mg/kg, steady state): 487 ng/g
- P:TAUC ([2]; gut, 5 mg/kg, single dose): 2.28
- P:TAUC ([2]; gut, 10 mg/kg, single dose): 2.66
- P:TAUC ([2]; gut, 10 mg/kg, steady state): 7.41
- P:TAUC ([2]; liver, 5 mg/kg, single dose): 2.62
- P:TAUC ([2]; liver, 10 mg/kg, single dose): 2.27
- P:TAUC ([2]; liver, 10 mg/kg, steady state): 2.49
- P:TAUC ([2]; lung, 5 mg/kg, single dose): 10.55
- P:TAUC ([2]; lung, 10 mg/kg, single dose): 7.45
- P:TAUC ([2]; muscle, 5 mg/kg, single dose): 14.06
- P:TAUC ([2]; muscle, 10 mg/kg, single dose): 27.33
- P:TAUC ([2]; muscle, 10 mg/kg, steady state): 18.16
- P:TAUC ([2]; skin, 5 mg/kg, single dose): 14.25
- P:TAUC ([2]; skin, 10 mg/kg, single dose): 16.56
- P:TAUC ([2]; tumor, 5 mg/kg, single dose): 3.17
- P:TAUC ([2]; tumor, 10 mg/kg, single dose): 3.82
- P:TAUC ([2]; tumor, 10 mg/kg, steady state): 4.45
- AUC0–12 h ([2]; skin, 5 mg/kg, single dose): 802 ng·h/g
- AUC0–12 h ([2]; tumor, 5 mg/kg, single dose): 3,601 ng/(g h)
- Cmin ([2]; tumor, 5 mg/kg, single dose): 44 ng/g
- AUC0–12 h ([2]; tumor, 10 mg/kg, single dose): 4,776 ng/(g h)
- Cmin ([2]; tumor, 10 mg/kg, single dose): 130 ng/g
- Cmin ([2]; tumor, 10 mg/kg, steady state): 52 ng/g
- T1/2γ [1, 9]: 2.81 h
- AUC [1, 9]: 11,910 ng/(mL h)
- T1/2γ [1, 10]: 2.29 h
- AUC [1, 10]: 17,525 ng/(mL h)
- T1/2γ [1, 11]: 2.62 h
- AUC [1, 11]: 18,976 ng/(mL h)
- CL/F [1, 12]: 6.67 mL/min/kg
- Cmax [1, 12]: 2970 ng/mL
- Tmax [1, 12]: 0.5 h
- Vd/F [1, 12]: 1.7 L/kg
- CL/F [1, 13]: 8.33 mL/min/kg
- Cmax [1, 13]: 3350 ng/mL
- Tmax [1, 13]: 2 h
- Vd/F [1, 13]: 2 L/kg
SMILES: Cn1cnc2c(F)c(Nc3ccc(Br)cc3Cl)c(C(=O)NOCCO)cc21 [AZD6244]
- human AUC ([3]; clinical exposure compared with mouse 10 mg/kg once daily, ref [1]): 10,012 ng/(mL h)
- AUC [3, 14]: 3,124 ng/(mL h)
- Cmax [3, 14]: 807 ng/mL
- T1/2γ [3, 14]: 4.5 h
- AUC ([3]; human plasma, 100 mg steady state, ref Adjei et al. [1]): 5,006 ng/(mL h)
- AUC0–12 h ([3]; humans given 100 mg AZD6244 free-base suspension BID, ref [1]): 3,124 ng/(mL h)
- AUC0–12 h ([3]; humans given 200 mg AZD6244 free-base suspension BID, ref [1]): 5,234 ng/(mL h)
- peak inhibition of phosphorylated ERK ([4]; 5 mg/kg single dose): 72%
- peak inhibition of phosphorylated ERK ([4]; 10 mg/kg single dose): 80%
- patients with stable disease of five or more months (patients; 9 of 54 patients): 16%
- tolerability (patients; most common toxicity skin rash, diarrhea, nausea and fatigue): well tolerated
- apoptotic cells as measured by TUNEL [5]: slight increase in apoptotic cells as measured by TUNEL, this increase was not statistically significant
- necrotic area [5]: no difference in necrotic area
